ChEMBL document CHEMBL1137333, “Synthesis, radiosynthesis, and biological evaluation of carbon-11 labeled 2beta-carbomethoxy-3beta-(3'-((Z)-2-haloethenyl)phenyl)nortropanes: candidate radioligands for in vivo imaging of the serotonin transporter with positron emission tomography” (J Med Chem, 2006)

Key:
Cynomolgus monkey [1] = test: Uptake in anesthetized cynomolgus monkey cerebellum after 2.5 mins; assay type: ADME, organism-based, Macaca mulatta; conditions: rhesus monkey, in vivo
How it was run: (§1)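 Baseline microPET (Concorde P4) regional brain time-activity curves in anesthetized cynomolgus monkey following injection of the [11C]-labelled tracer, with radioactivity followed over the scan.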

Cynomolgus monkey [2] = test: Uptake in anesthetized cynomolgus monkey medulla after 35.0 mins; assay type: ADME, organism-based, Medulla of organ; conditions: in vivo
How it was run: (§2)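 Baseline microPET scan (P4 scanner) of anesthetized cynomolgus monkeys after injection of the carbon-11 labelled nortropane tracer. Two baseline studies were run per tracer. Radioactivity was followed over time in regional brain time-activity curves.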

Cynomolgus monkey [3] = test: Uptake in anesthetized cynomolgus monkey midbrain after 6.5 mins; assay type: ADME, organism-based; conditions: in vivo; how it was run: as §2
Cynomolgus monkey [4] = test: Uptake in anesthetized cynomolgus monkey caudate after 27.5 mins; assay type: ADME, organism-based, Caudate nucleus; conditions: in vivo; how it was run: as §1
Cynomolgus monkey [5] = test: Uptake in anesthetized cynomolgus monkey thalamus after 115.0 mins; assay type: ADME, organism-based; conditions: in vivo
How it was run: (§3)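 Baseline microPET (Concorde P4) scan in anesthetized cynomolgus monkeys after injection of the carbon-11 labeled tracer, with no chase drug. Regional brain time-activity curves were followed over the scan. Tracer radiochemical purity and specific activity were determined by analytical HPLC at the time of injection.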

Cynomolgus monkey [6] = test: Uptake in anesthetized cynomolgus monkey cerebellum after 115.0 mins; assay type: ADME, organism-based; conditions: in vivo; how it was run: as §1
Cynomolgus monkey [7] = test: Uptake in anesthetized cynomolgus monkey medulla after 15.5 mins; assay type: ADME, organism-based, Medulla of organ; conditions: in vivo; how it was run: as §2
Cynomolgus monkey [8] = test: Uptake in anesthetized cynomolgus monkey putamen after 85.0 mins; assay type: ADME, organism-based; conditions: in vivo; how it was run: as §3
Cynomolgus monkey [9] = test: Ratio of uptake in caudate to cerebellum of anesthetized cynomolgus monkey after 65 mins; assay type: ADME, organism-based; conditions: in vivo
How it was run: (§4)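 Baseline microPET (Concorde P4) in anesthetized cynomolgus monkey after injection of the [11C]-labelled tracer. Regional time-activity curves were taken, and each region's uptake was divided by cerebellum uptake (low-SERT reference) at 65, 85 and 105 min postinjection.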

Cynomolgus monkey [10] = test: Uptake in anesthetized cynomolgus monkey cerebellum after 0.5 mins; assay type: ADME, organism-based; conditions: in vivo; how it was run: as §1
Cynomolgus monkey [11] = test: Uptake in anesthetized cynomolgus monkey thalamus after 3.5 mins; assay type: ADME, organism-based; conditions: in vivo; how it was run: as §3
Cynomolgus monkey [12] = test: Ratio of uptake in occipital to cerebellum of anesthetized cynomolgus monkey after 105 mins; assay type: ADME, organism-based; conditions: in vivo, 1.75 h; how it was run: as §4
Cynomolgus monkey [13] = test: Uptake in anesthetized cynomolgus monkey pons after 45.0 mins; assay type: ADME, organism-based; conditions: in vivo, 0.75 h; how it was run: as §3
Cynomolgus monkey [14] = test: Ratio of uptake in medulla to cerebellum of anesthetized cynomolgus monkey after 85 mins; assay type: ADME, organism-based; conditions: in vivo; how it was run: as §4
Cynomolgus monkey [15] = test: Uptake in anesthetized cynomolgus monkey midbrain after 27.5 mins; assay type: ADME, organism-based; conditions: in vivo; how it was run: as §2
Cynomolgus monkey [16] = test: Uptake in anesthetized cynomolgus monkey frontal after 0.5 mins; assay type: ADME, organism-based, Frontal cortex; conditions: in vivo; how it was run: as §1
Cynomolgus monkey [17] = test: Uptake in anesthetized cynomolgus monkey thalamus after 9.5 mins; assay type: ADME, organism-based; conditions: in vivo; how it was run: as §3
Cynomolgus monkey [18] = test: Uptake in anesthetized cynomolgus monkey caudate after 75.0 mins; assay type: ADME, organism-based, Caudate nucleus; conditions: in vivo, 1.25 h; how it was run: as §1
Cynomolgus monkey [19] = test: Uptake in anesthetized cynomolgus monkey occipital after 15.5 mins; assay type: ADME, organism-based, Macaca mulatta, Occipital cortex; conditions: rhesus monkey, in vivo; how it was run: as §2
Cynomolgus monkey [20] = test: Uptake in anesthetized cynomolgus monkey thalamus after 55.0 mins; assay type: ADME, organism-based; conditions: in vivo; how it was run: as §3
Cynomolgus monkey [21] = test: Uptake in anesthetized cynomolgus monkey cerebellum after 95.0 mins; assay type: ADME, organism-based; conditions: in vivo; how it was run: as §1
Cynomolgus monkey [22] = test: Uptake in anesthetized cynomolgus monkey putamen after 3.5 mins; assay type: ADME, organism-based; conditions: in vivo; how it was run: as §3
Cynomolgus monkey [23] = test: Uptake in anesthetized cynomolgus monkey pons after 18.5 mins; assay type: ADME, organism-based; conditions: in vivo; how it was run: as §3
Cynomolgus monkey [24] = test: Uptake in anesthetized cynomolgus monkey midbrain after 45.0 mins; assay type: ADME, organism-based; conditions: in vivo, 0.75 h; how it was run: as §2
Cynomolgus monkey [25] = test: Uptake in anesthetized cynomolgus monkey occipital after 4.5 mins; assay type: ADME, organism-based, Occipital cortex; conditions: in vivo, 0.075 h; how it was run: as §2
Cynomolgus monkey [26] = test: Uptake in anesthetized cynomolgus monkey medulla after 2.5 mins; assay type: ADME, organism-based, Medulla of organ; conditions: in vivo; how it was run: as §2
Cynomolgus monkey [27] = test: Uptake in anesthetized cynomolgus monkey pons after 15.5 mins; assay type: ADME, organism-based; conditions: in vivo; how it was run: as §3
Cynomolgus monkey [28] = test: Uptake in anesthetized cynomolgus monkey cerebellum after 45.0 mins; assay type: ADME, organism-based; conditions: in vivo, 0.75 h; how it was run: as §1
Cynomolgus monkey [29] = test: Ratio of uptake in frontal to cerebellum of anesthetized cynomolgus monkey after 65 mins; assay type: ADME, organism-based; conditions: in vivo; how it was run: as §4
Cynomolgus monkey [30] = test: Ratio of uptake in caudate to cerebellum of anesthetized cynomolgus monkey after 105 mins; assay type: ADME, organism-based; conditions: in vivo, 1.75 h; how it was run: as §4
Cynomolgus monkey [31] = test: Ratio of uptake in midbrain to cerebellum of anesthetized cynomolgus monkey after 85 mins; assay type: ADME, organism-based; conditions: in vivo; how it was run: as §4
Cynomolgus monkey [32] = test: Uptake in anesthetized cynomolgus monkey thalamus after 45.0 mins; assay type: ADME, organism-based; conditions: in vivo, 0.75 h; how it was run: as §3
Cynomolgus monkey [33] = test: Ratio of uptake in putamen to cerebellum of anesthetized cynomolgus monkey after 85 mins; assay type: ADME, organism-based; conditions: in vivo; how it was run: as §4
Cynomolgus monkey [34] = test: Ratio of uptake in frontal to cerebellum of anesthetized cynomolgus monkey after 105 mins; assay type: ADME, organism-based; conditions: in vivo, 1.75 h; how it was run: as §4

[11CH3]OC(=O)[C@@H]1C2CCC(C[C@@H]1c1cccc(/C=C/Br)c1)N2 (some centres undefined)
Drug uptake (Cynomolgus monkey [1]): 1.1
Drug uptake (Cynomolgus monkey [2]): 7.19
Drug uptake (Cynomolgus monkey [3]): 4.84
Drug uptake (Cynomolgus monkey [4]): 5.98
Drug uptake (Cynomolgus monkey [5]): 6.26
Drug uptake (Cynomolgus monkey [6]): 3.76
Drug uptake (Cynomolgus monkey [7]): 6.52
Drug uptake (Cynomolgus monkey [8]): 7.16
Ratio (Cynomolgus monkey [9]): 1.4
Drug uptake (Cynomolgus monkey [10]): 0.01
Drug uptake (Cynomolgus monkey [11]): 1.54
Ratio (Cynomolgus monkey [12]): 0.9
Drug uptake (Cynomolgus monkey [13]): 6.91
Ratio (Cynomolgus monkey [14]): 1.6
Drug uptake (Cynomolgus monkey [15]): 7.01
Drug uptake (Cynomolgus monkey [16]): 0.01
Drug uptake (Cynomolgus monkey [17]): 4.3
Drug uptake (Cynomolgus monkey [18]): 6.61
Drug uptake (Cynomolgus monkey [19]): 4.55
Drug uptake (Cynomolgus monkey [20]): 6.4
Drug uptake (Cynomolgus monkey [21]): 4.09
Drug uptake (Cynomolgus monkey [22]): 1.96
Drug uptake (Cynomolgus monkey [23]): 6.46
Drug uptake (Cynomolgus monkey [24]): 7.58
Drug uptake (Cynomolgus monkey [25]): 2.14
Drug uptake (Cynomolgus monkey [26]): 1.32
Drug uptake (Cynomolgus monkey [27]): 5.76
Drug uptake (Cynomolgus monkey [28]): 5.58
Ratio (Cynomolgus monkey [29]): 1
Ratio (Cynomolgus monkey [30]): 1.7
Ratio (Cynomolgus monkey [31]): 1.8
Drug uptake (Cynomolgus monkey [32]): 6.07
Ratio (Cynomolgus monkey [33]): 1.6
Ratio (Cynomolgus monkey [34]): 1.2
